Source: PubChem (Johns Hopkins Ion Channel Center)
Kir21 block: Kir2.1 (mouse) channel inhibition; HEK293-Kir2.1, FluxOR thallium flux fluorescence; active compounds read low; B-score at 10 µM; 0.85% of 310,000 active;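 active means fluorescence ratio B-score at or below minus 3 SD of library scores, with starting-brightness B-score within 2 SD, cut at about -4.2 in these data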;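 further: channel flux triggered by added potassium and thallium sulfate stimulus; B-score of peak minus minimum fluorescence over baseline after thallium stimulus; more negative B-score means stronger Kir2.1 block with less thallium influx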
Target sequence (P35561 whole entry, looked up): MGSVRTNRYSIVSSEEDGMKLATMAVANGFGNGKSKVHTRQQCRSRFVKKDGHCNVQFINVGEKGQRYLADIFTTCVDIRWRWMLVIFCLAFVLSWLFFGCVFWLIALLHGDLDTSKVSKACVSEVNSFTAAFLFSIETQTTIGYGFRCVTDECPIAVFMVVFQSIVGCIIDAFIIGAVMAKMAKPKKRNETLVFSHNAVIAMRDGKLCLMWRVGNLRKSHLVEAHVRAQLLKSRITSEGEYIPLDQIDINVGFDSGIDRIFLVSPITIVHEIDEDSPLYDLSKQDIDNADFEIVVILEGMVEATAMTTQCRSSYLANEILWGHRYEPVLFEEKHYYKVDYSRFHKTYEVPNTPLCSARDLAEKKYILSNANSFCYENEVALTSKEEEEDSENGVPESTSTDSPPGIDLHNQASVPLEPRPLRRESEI
KCNQ1 block: inhibitors of human KCNQ1 potassium channel. P51787. B-score at 10 µM. CHO-K1 KCNQ1, FluxOR thallium flux fluorescence; active compounds read high. 1.3% of 310,000 active. AID 2642;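 active means compounds whose thallium flux B-score, printed positive for inhibition, exceeds three library SD while starting fluorescence stays within three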;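 further: channel opened by potassium depolarization with thallium stimulus after 20 min compound exposure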
hERG protect: compounds protecting human hERG from proarrhythmic drug block; Q12809; CHO-hERG, FluxOR thallium flux, dofetilide IC70 present; activation (rescue from dofetilide block), less the hit threshold, % at 10 µM; 0.51% of 310,000 active;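 active means activation above the mean of controls blocked by dofetilide plus 5 SD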;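 further: thallium influx through hERG after potassium depolarization seen as dye fluorescence rise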
KCNK9 block: blocks the human KCNK9 two-pore domain potassium channel | Q9NPC2 | HEK293 KCNK9, FluxOR thallium flux fluorescence; active compounds read low | B-score at 10 µM | 1.2% of 310,000 active | AID 488922;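 active means ratio B-score over 3 SD below the library mean, with starting fluorescence within 5 SD of its mean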;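 further: negative B-score means less thallium flux so channel inhibition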
KCNQ1 act: human KCNQ1 channel potentiation or activation | P51787 | CHO-K1 KCNQ1, thallium flux FluxOR fluorescence; active compounds read high | B-score at 10 µM | 0.35% of 310,000 active | AID 2648;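 active means fluorescence ratio B-score, a plate-corrected score, at least three library SD, with initial intensity B-score within 5 SD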
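Material: CHO-K1 cells stably expressing KCNQ1. Medium: assay buffer for compound exposure, DMSO matched across wells. Reagent: K+/Tl+ depolarizing stimulus. Compound dosing: single-concentration screen. Times: 37 °C overnight plating, 90-min dark dye load, 20-min compound pretreatment. Technique: FluxOR Tl+ flux fluorescence.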
KCNK3 block: human KCNK3 channel inhibition, primary screen; CHO-KCNK3 thallium flux, FluxOR fluorescence; active compounds read low; B-score at 10 µM; O14649; 0.84% of 340,000 active;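 active means B-score under library mean minus 4 SD, starting fluorescence ratio at most library mean plus 5 SD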;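 further: more negative B-score means stronger inhibition of thallium flux through KCNK3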
Numbers without * were called inactive; i = inactive; x = not tested or not shown. A selection: hits, their analogues and other compounds. The true share with any hit is near 3.8%.

SMILES	Kir21 block	KCNQ1 block	hERG protect	KCNK9 block	KCNQ1 act	KCNK3 block
CCOc1cc(/C=C2\N=C(SCC)SC2=O)cc([N+](=O)[O-])c1OC(C)=O	0.86	8*	-22	i	i	i
O=C(c1nc2n(n1)C(c1ccc(Cl)cc1)C=C(c1ccccc1)N2)N1CCOCC1 (stereo not drawn)	-4.6	i	-15	-6.8*	i	i
CCOC(=O)c1[nH]c(C)c(C(=O)OCC(=O)N2CC(=O)Nc3ccccc32)c1C	0.38	i	-9	i	i	i
Cc1[nH]n(-c2ccc(F)cc2)c(=O)c1/C=N/c1sc2c(c1C#N)CCCC2	-0.01	i	20*	i	34*	i
CCc1ccc(NC(=O)C(=O)N/N=C(\C)CC(=O)NCc2ccc(Cl)cc2)cc1	-0.23	i	-10	i	i	i
C[C@H]1COC2=C1C(=O)C(=O)c1c2ccc2c1CCCC2(C)C	-5.4*	i	-18	i	i	-8.7*
COc1cc(CNCc2ccccn2)ccc1OCc1cccc(Cl)c1	-7.6*	i	-9	i	i	i
Nc1c(C(=O)NCC2CCCO2)sc2nc3c(c(-c4ccco4)c12)CC/C3=C\c1ccco1 (stereo not drawn)	x	x	x	x	x	-12*
Cc1nnnn1/C(=C\c1ccccc1)C(=O)OCC(=O)Nc1ccc(Cl)cc1F	-7.3*	i	-13	i	7*	i
CN(C)c1nc(SCCOC(=O)Nc2ccccc2)nc(N(C)C)n1	-3.5	i	-9	i	i	i
FC(F)Sc1ccc(NC(=S)NC(c2ccccc2)c2ccccc2)cc1	-0.05	11*	-43	i	i	i
COc1ccc(CN2CCCC(N3CCN(c4cccc(Cl)c4)CC3)C2)cc1OC (stereo not drawn)	-0.85	i	-5	i	i	i
CCNC(=S)N(CCc1c(C)[nH]c2ccc(Cl)cc12)Cc1ccco1	-3.3	i	-37	i	i	i
COc1ccc(Br)cc1CN(C)CC(=O)Nc1cc(Cl)ccc1Cl	-5.7*	i	-19	i	i	i
c1ccc2oc(-c3csc(N4CCOCC4)n3)cc2c1	-1.1	i	-6	i	i	i
O=C(Nc1cccnc1)c1ccc(COc2cc(Cl)ccc2Cl)o1	-0.3	i	26*	i	i	i
O=[N+]([O-])c1cc(C(F)(F)F)ccc1N1CCCNCC1	-0.58	i	7.9*	i	i	i
COC(=O)c1ccc(SC2CCCCC2)c([N+](=O)[O-])c1	0.03	i	-13	i	i	i
CC(=O)OCc1nc2sc3c(c2c(=O)[nH]1)CCCC3	0	i	-7	i	i	i
Cn1c(=S)[nH]c2scc(-c3cccs3)c2c1=O	-0.02	i	58*	i	66*	i
CC(=O)C1=C(O)CC(C)(C)CC1=NCCc1nc2ccccc2[nH]1	0.04	i	-12	i	i	i
CCOC(=O)c1ccc2c(c1)n(CC)c(/C=C/N(C)c1ccccc1)[n+]2CC	0.62	8*	-29	i	i	i
Cc1ccccc1S(=O)(=O)Oc1cccc2c(O)cccc12	-4.3*	i	-9	i	i	i
CCCn1c(=S)[nH]c2sc3c(c2c1=O)CCCC3	-0.09	i	48*	i	43*	i
Nc1ccccc1SCc1cn2cccnc2n1	1	i	-3	i	i	i
SMILES	Kir21 block	KCNQ1 block	hERG protect	KCNK9 block	KCNQ1 act	KCNK3 block
COc1ccc(Br)cc1/C=N/N1CCN(Cc2ccccc2Cl)CC1	0.26	8*	-1	i	i	i
COc1ccc(N2CCN(c3ncnc4scc(-c5ccc(C)cc5)c34)CC2)cc1	1.6	i	-4	-7.9*	i	i
CC(CC(=O)Nc1cccc(S(=O)(=O)N2CCCCC2)c1)c1ccccc1 (stereo not drawn)	x	x	x	x	x	i
COc1ccc(N2CC(C(=O)Nc3nnc(Cc4ccccc4)s3)CC2=O)cc1 (stereo not drawn)	1.6	i	-5	i	i	i
Cc1c(-c2cc[n+]([O-])cc2)oc2ccc(Br)cc2c1=O	-0.16	i	4.9*	i	i	x
Cc1ccc(Cl)cc1N1CCN(Cc2nnnn2C2CCCCC2)CC1	0.33	i	-16	i	i	-11*
O=C(O)c1cccc(N/N=C(\N=Nc2ccccc2)c2ccccc2)c1	-0.19	6*	-10	i	i	i
O=Cc1ccc(C(=O)OCC(=O)N2CCCC2)cc1	0.22	i	-9	i	i	i
COc1ccccc1CNC(=O)C1(NC(=O)Nc2ccc(C)cc2)CCCCC1	0.12	i	-14	i	i	i
Cc1nc(C2CCC3C4CCC5=CC(=O)CC[C@]5(C)C4CC[C@]23C)cs1 (stereo partly drawn)	-1.1	7*	-14	i	i	x
CC(Oc1ccc(Cl)cc1)C(=O)Nc1sccc1C(N)=O (stereo not drawn)	-1.8	i	6.6*	i	i	i
O=C(CSCc1ccc(Cl)cc1)Nc1ccccc1O	0.11	i	-8	i	i	i
CC1(C)Oc2ccc3ccc(=O)oc3c2/C(=C/N)C1=O	-0.7	i	-1	i	i	i
O=C(O)C(Cc1ccccc1)N1C(=O)/C(=C/c2cccnc2)SC1=S (stereo not drawn)	-0.04	i	-8	i	i	i
O=C(NC(=S)Nc1ccccc1)c1cncc(C#Cc2ccccc2)c1	-0.29	i	5.8*	i	i	i
O=C(N/N=C/c1coc2ccccc2c1=O)c1cc(Br)c(O)c(Br)c1	0.01	8*	-30	i	i	i
Cc1ccc(-c2cccc(C3CC=CC4C3C(=O)N(Cc3ccccc3)C4c3ccc4ccccc4c3)c2)cc1 (stereo not drawn)	-0.05	i	8.4*	i	i	i
Cc1cccc(CN2CCCC(C(=O)c3ccc4c5c(cccc35)CC4)C2)n1 (stereo not drawn)	-4.2*	i	-19	i	i	i
OC(CCN1CCOCC1)c1ccccc1 (stereo not drawn)	-1.6	i	9.3*	i	i	i
CCOC(=O)c1c(NC(=O)CSc2nc3cc(Cl)ccc3c(=O)n2Cc2ccco2)sc(C(=O)N(C)C)c1C	-0.41	i	-1	i	i	i
Cc1ccc(/C(N)=N/OC(=O)c2ccc(F)cc2)cc1	-0.68	i	-9	i	i	i
Cc1c(Cc2ccccc2)c(=O)oc2cc(O)cc(O)c12	-5.3*	i	-11	i	i	i
O=Cc1ccc(-c2cccs2)s1	x	x	x	x	x	i
